Assay results as given in ChEMBL document CHEMBL1122926, “Potential radiosensitizing agents. 7. 4(5)-Iodo-5(4)-nitroimidazole derivatives” (J Med Chem, 1985).

Legend:
[1] = Compound evaluated for the partition coefficient (PC); assay type: physicochemical; conditions: octanol/water
Summary of the method: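 Octanol/phosphate buffer (0.1 M, pH 7.4) partition, equal volumes, stirred 1 h at room temperature. Nitroimidazole concentration in each phase measured spectrophotometrically.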

[2] = Compound evaluated in vitro for the dose required to kill 50% of chinese hamster cells measured by colony formation […]; assay type: functional; conditions: Cricetulus griseus, read-out: ED50 (the source's name)
Summary of the method: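 Chinese hamster V-79 cells, about 200 per dish, attached 2 h in MEM + 15% fetal calf serum. Exposed to a range of drug concentrations for 2 h at 37 °C, in air or hypoxia (95% N2/5% CO2 purge, 90 min). Drug then replaced by fresh medium, 6-day incubation, colonies stained with methylene blue and counted. ED50 read from concentration vs. percent survival graphs.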

[3] = Evaluated for sensitizer enhancement ratio determined by dividing the D0 value from the control radiation survival curve by the […] from the radiation survival curve in the presence at a concentration of 1.0 mM.
[4] = Evaluated for sensitizer enhancement ratio determined by dividing the D0 value from the control radiation survival curve by the […] from the radiation survival curve in the presence at a concentration of 0.1 mM.; assay type: functional
Summary of the method: (§1)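 Hypoxic asynchronous V-79 monolayers in sealed containers (95% N2/5% CO2 purge) with drug present. Irradiated at room temperature by linear accelerator, 180 rad/min, 400–2400 rad, for full survival curves by colony formation. SER is the D0 of hypoxic control cells divided by the D0 of hypoxic drug-treated cells. Drug given at maximum nontoxic 2-h concentration, up to 1 mM.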

[5] = Evaluated for sensitizer enhancement ratio determined by dividing the D0 value from the control radiation survival curve by the […] from the radiation survival curve in the presence at a concentration of 0.5 mM.; assay type: functional; summary of the method: as §1
[6] = Evaluated for sensitizer enhancement ratio determined by dividing the D0 value from the control radiation survival curve by the […] from the radiation survival curve in the presence at a concentration of 0.025 mM.; assay type: functional; summary of the method: as §1
[7] = Evaluated for sensitizer enhancement ratio determined by dividing the D0 value from the control radiation survival curve by the […] from the radiation survival curve in the presence at a concentration of 0.25 mM.; assay type: functional; summary of the method: as §1
[8] = Evaluated for sensitizer enhancement ratio determined by dividing the D0 value from the control radiation survival curve by the […] from the radiation survival curve in the presence at a concentration of 1.0 mM.; assay type: functional
Summary of the method: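 V-79 Chinese hamster asynchronous monolayers in MEM with 15% fetal calf serum. Cells made hypoxic in sealed containers purged with 95% N2/5% CO2 for 90 min, drug exposure 2 h. Irradiated at room temperature by linear accelerator at 180 rad/min, 400–2400 rad. Colonies counted after 6 days at 37 °C. SER = D0 of hypoxic controls / D0 of hypoxic drug-treated cells.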

[9] = Evaluated for sensitizer enhancement ratio determined by dividing the D0 value from the control radiation survival curve by the […] from the radiation survival curve in the presence at a concentration of 0.05 mM.; assay type: functional; summary of the method: as §1

Row | PC [1] | Structure (SMILES) | EC50 [2] [µM] | Ratio [4] | further results
1 | 0.04 | O=C(Cn1cnc([N+](=O)[O-])c1I)NCc1ccc[n+]([O-])c1 | > 1000 |  | Ratio [3]: 1.2
2 | 7.6 | O=C(Cn1cnc(I)c1[N+](=O)[O-])NCc1cccnc1 | 180 | 1.7 | 
3 | 7.8 | COCC(O)Cn1cnc(I)c1[N+](=O)[O-] (stereo not given) | 480 | 1.4 | 
4 | 19.4 | Cn1cnc(I)c1[N+](=O)[O-] | 820 |  | Ratio [5]: 2.4
5 | 3.7 | CCOC(=O)Cn1cnc([N+](=O)[O-])c1I | 60 |  | Ratio [6]: 1.7
6 | 2.9 | O=C(Cn1cnc([N+](=O)[O-])c1I)NCc1cccnc1 | 650 |  | Ratio [7]: 1.5
7 | 10.1 | Cn1cnc([N+](=O)[O-])c1I | 140 |  | Ratio [9]: 2.5
8 | 8.6 | CCOC(=O)Cn1cnc(I)c1[N+](=O)[O-] | 180 | 1.8 | 
9 | 2.6 | COCC(O)Cn1cnc([N+](=O)[O-])c1I (stereo not given) | 170 | 1.6 | 

Row | Structure (SMILES) | PC [1] | EC50 [2] [µM] | Ratio [4] | further results
10 | O=[N+]([O-])c1[nH]cnc1I | 1.9 | > 1000 |  | Ratio [8]: 1.1
